TbMetRS inhib – T. brucei MetRS inhibitors, primary screen, biochemical, luminescence; inhibition, % at 11.9 µM; methionyl-tRNA synthetase (Trypanosoma brucei brucei); 360,000 tested, 0.4% active; purified T. brucei MetRS, ATP depletion, Kinase-Glo luminescence;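 active = inhibition above a per-plate cutoff of the control wells' mean inhibition plus 3 SD, cut at about 5.5% in these data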;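 also: 0% = DMSO wells median and 100% = median of wells with control inhibitor compound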
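Material: parasite MetRS enzyme / Replication: singlicate, one well per compound / Signal: luminescence of leftover ATP / Schedule: 2 h aminoacylation at 25 °C after 15 min preincubation / Medium: HEPES-MgCl2-KCl buffer plus DTT, spermine, BSA, pyrophosphatase / Doses: 11.9 µM single point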
WT yeast gro inh – growth inhibition of WT strain, primary screen, mitochondrial fusion inhibitor project, WT and mutant strains, chemical genetic. AID 1362, 2008. mitochondrial fusion phenotypic screen. inhibition, % at 10 µM. 190,000 tested, 2.1% active; in the data active = inhibition above about 58%; tested in S. cerevisiae
MPTP inh – mitochondrial permeability transition pore inhibitors, primary screen, biochemical, isolated mouse mitochondria, absorbance; Ca2+ swelling absorbance, 30 min; inhibition, % at 10 µM; 360,000 tested, 1.4% active;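 active = inhibition of 50% or more, scaled per plate between neutral and stimulator controls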;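 also: 0% = DMSO wells given calcium and 100% = 1 mM EGTA wells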
EBV gp42 inh – Epstein-Barr virus gp42 inhibitors, primary screen, biochemical, uHTS, fluorescence polarization; Fluorescence polarization binding assay, mP read-out; AID 1085, 2008; 220,000 tested, 0.42% active; inhibition, % (tested at 21.74 µM); in the data active = inhibition above about 50%
Target sequence (Q1HVG2 whole entry, looked up): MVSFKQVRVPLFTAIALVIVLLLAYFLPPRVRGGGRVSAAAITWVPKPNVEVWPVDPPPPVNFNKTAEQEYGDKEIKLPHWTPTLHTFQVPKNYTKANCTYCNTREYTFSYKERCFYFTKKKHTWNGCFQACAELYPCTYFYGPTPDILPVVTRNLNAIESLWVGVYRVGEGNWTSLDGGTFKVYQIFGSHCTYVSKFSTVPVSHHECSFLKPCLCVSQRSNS
GRIN3A LBD mod – binders of NR3A ligand-binding domain, primary screen, biophysical, differential scanning fluorimetry, uHTS; Glutamate receptor ionotropic, NMDA 3A (GRIN3A) ligand-binding domain; Tm shift relative to glycine control, % at 25 µM; 340,000 tested, 2.5% active; NR3A LBD differential scanning fluorimetry, Tm shift; 0% = protein alone, 100% = glycine-bound protein; AID 1259313, 2017;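 active = melting temperature shift of at least 10% of the positive control shift, at one fixed dose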
CHOP inh – inhibitors of CHOP promoter induction, primary screen, cell-based, unfolded protein response, luciferase reporter. 220,000 tested, 3.8% active. CHO-K1 CHOP-promoter luciferase, tunicamycin-induced, 15-18 h. AID 2732, 2010. inhibition, % at 10 µM;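 active = compounds that reduced the stress-induced luciferase reporter signal by more than about 70% of percent inhibition, limit read from the data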;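 also: 0% = tunicamycin plus vehicle and 100% = wells without tunicamycin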
The depositor's hits bear a star; · = no result shown. The list is not random: actives were taken first. Their share in the collection is about 6.4%.

SMILES | TbMetRS inhib | WT yeast gro inh | MPTP inh | EBV gp42 inh | GRIN3A LBD mod | CHOP inh
O=c1[nH]c(=S)[nH]c(O)c1C(c1ccccn1)c1c(O)[nH]c(=S)[nH]c1=O | -0.6 | 2.3 | 0.2 | -6.3 | -3.2 | 28.0
C/C(=N\N1CCCCC1c1cccnc1)c1c(O)n(C2CCCCC2)c(=S)[nH]c1=O (centres undefined) | 0.0 | 73.8* | -3.8 | -116.7 | -6.8 | 30.5
O=C1NC(=O)N(c2ccccc2)C(=O)/C1=C/C=C/c1ccco1 | 0.5 | · | 1.1 | -177.6 | -2.2 | -14.9
CCCCCCCCCOc1ccc2[nH]cc(CCN)c2c1 | · | 97.2* | · | -0.1 | · | 18.2
COc1ccc(NP(=O)(Oc2cccc(C)c2)Oc2cccc(C)c2)cc1OC | -0.2 | · | 3.0 | -10.8 | -1.4 | 24.7
CNc1ccc2nc3ccccc3[n+](C)c2c1 | -0.9 | · | 17.3 | · | 11.8* | ·
O=c1[nH]c(=O)n(Cc2ccc(F)cc2)c(O)c1C=NCc1cccnc1 | -0.1 | -5.0 | -0.7 | -14.9 | -6.3 | -33.7
O=C(Cn1c(=S)[nH]c2ccccc2c1=O)N1CCC2(CC1)OCCO2 | 0.1 | 6.5 | 1.6 | -12.0 | -0.2 | -20.4
COc1ccc2c(c1OC)C(=O)OC2c1c(O)n(Cc2ccc(F)cc2)c(=O)[nH]c1=O (centres undefined) | 0.0 | 22.9 | -1.5 | 0.4 | 12.1* | -11.3
CCCCCn1c(=O)c(C(=O)Nc2nc(CC(=O)OCC)cs2)c(O)c2ccccc21 | -0.1 | -16.9 | 22.0 | 2.1 | 0.4 | 92.2*
CN1C(=O)C(c2ccc([N+](=O)[O-])cc2[N+](=O)[O-])C(=O)N(C)C1=O | -0.1 | · | 0.7 | · | 10.0* | ·
c1ccc(CN2CCN(Cc3ccc4ccccc4c3)CC2)cc1 | 1.5 | · | -0.8 | · | -2.4 | ·
COc1ccc(CCN)cc1S(N)(=O)=O | -0.2 | · | -3.8 | · | · | ·
CC1CN1c1cc2c(c3c1ccn3C)C1CCC2C1 (centres undefined) | -0.8 | · | -2.3 | · | · | ·
COc1ccc(NP(=O)(Oc2ccc(Cl)cc2)Oc2ccc(Cl)cc2)cc1OC | -0.9 | 65.0* | 7.4 | 7.2 | -14.1 | 0.5
CCCN1CCc2cccc3c2[C@H]1Cc1ccc(O)c(O)c1-3 | 0.0 | · | 4.5 | · | -0.5 | -6.8
O=C(Nc1ccc(F)cc1)c1c(O)c2c(n(Cc3ccccc3)c1=O)CCCC2 | -0.9 | 12.2 | -1.5 | -7.8 | 10.6* | -20.8
Cc1ccccc1NP(=O)(Oc1ccccc1F)Oc1ccccc1F | -1.0 | 32.7 | -0.8 | -19.1 | 11.2* | -22.9
Cc1cc(N2CCCC2)ccc1C=C(C#N)C#N | 0.6 | 9.0 | 3.9 | 84.6* | 5.2 | -3.0
CN1CCN(c2ccc(S(C)(=O)=O)cc2[N+](=O)[O-])CC1 | 0.4 | -19.5 | 0.8 | -4.1 | -3.4 | -9.6
COc1ccc(CCn2c(O)c(C=NCc3cccnc3)c(=O)[nH]c2=O)cc1OC | 0.5 | 5.4 | -0.3 | -4.0 | 0.7 | -3.0
CCC(=Nc1ccc(OC)cc1OC)c1c(O)n(C2CCCCC2)c(=O)[nH]c1=O | -0.1 | 68.4* | 11.4 | 0.1 | -1.3 | -7.9
COc1ccc(-n2c(CN3CCOCC3)nc3ccccc3c2=O)c(OC)c1 | -0.8 | · | 0.0 | · | -1.4 | ·
CCCCn1c(O)c(/C=N/N2CCCCC2c2cccnc2)c(=O)[nH]c1=S (centres undefined) | -0.4 | -7.0 | 0.5 | -30.8 | -1.3 | 15.6
O=C(CN1CC=C(c2ccccc2)CC1)NC(=O)NCc1ccco1 | -0.6 | -4.5 | 1.2 | -12.5 | 1.2 | 76.0*
SMILES | TbMetRS inhib | WT yeast gro inh | MPTP inh | EBV gp42 inh | GRIN3A LBD mod | CHOP inh
CCn1c(O)c(C(c2ccccn2)c2c(O)n(CC)c(=S)[nH]c2=O)c(=O)[nH]c1=S | -0.5 | 96.5* | 0.2 | 8.0 | 2.2 | 3.7
Cc1ccsc1C(=O)C1CCCN(Cc2cc(C(C)C)n[nH]2)C1 (centres undefined) | 0.3 | -10.4 | -0.7 | -1.0 | -1.5 | 12.6
CCCCCn1c(=O)c(C(=O)Nc2cnccn2)c(O)c2ccccc21 | -0.1 | 4.7 | 3.4 | -16.2 | -5.6 | 104.1*
COC(=O)C1=C(C(=O)OC)SC2(S1)C(C(=O)OC)=C(C(=O)OC)Sc1c2ssc1=O | -0.2 | · | -3.0 | · | 25.4* | ·
CCCCn1c(O)c(C(C)=Nc2ccc(OCC)cc2)c(=O)[nH]c1=O | -0.5 | 3.8 | -9.5 | -6.3 | 0.9 | 95.4*
CN1CCN(c2nc(N)c(Br)c(Cl)n2)CC1 | -0.8 | · | -0.6 | -6.8 | 13.5* | 15.1
CCC(C)(C)n1nnnc1C(c1cccs1)N1CC=C(c2ccc(F)cc2)CC1 (centres undefined) | -1.3 | 71.7* | 1.5 | -11.4 | 1.9 | -14.0
Cc1cc([N+](=O)[O-])c2ccccc2[n+]1[O-] | -0.2 | · | 1.4 | -2.8 | -0.2 | 104.3*
CN1CCN(c2ccc(S(=O)(=O)C(F)(F)F)cc2[N+](=O)[O-])CC1 | 0.4 | -1.2 | 0.3 | -0.1 | 15.3* | 10.8
CCN(CC)c1nc2c(C)cccn2c(=O)c1C=C1C(=O)NC(=O)NC1=O | -0.8 | -6.5 | -1.6 | 5.5 | 1.1 | 21.1
CCOC(=O)C(=O)NC1CCSC1=O (centres undefined) | -0.8 | -5.0 | -1.2 | -8.1 | -3.3 | 32.9
O=c1c2ccccc2nc(-c2ccccc2)n1-n1cccc1 | 0.3 | 7.1 | -0.5 | -7.3 | 11.0* | -60.2
O=C(O)CCC(=O)NCCC1=c2ccccc2=N/C1=C\c1c(O)n(Cc2ccc(F)cc2)c(=S)[nH]c1=O | 3.1 | · | 2.7 | 81.6* | 1.4 | 12.4
CCCSc1nc(O)c(CC)c(=O)n1C(C)CC (centres undefined) | -0.1 | 50.6 | 0.1 | -4.7 | 1.3 | 5.9
Cc1ccccc1[N+](=O)[O-] | -0.8 | · | 0.0 | · | 0.1 | ·
CCOC(=O)c1ccc(N=Cc2c(O)n(-c3ccccc3F)c(=S)[nH]c2=O)cc1 | 0.6 | 3.3 | 0.4 | -20.4 | -9.5 | 41.8
CC1(C)C(C(=O)NN2C(=O)c3ccccc3C2=O)C1(C)C | -0.1 | 5.7 | 10.9 | -17.0 | 0.2 | -24.6
Fc1ccc(C2=CCN(C(c3cccs3)c3nnnn3CCc3ccccc3)CC2)cc1 (centres undefined) | 0.4 | 35.3 | 0.2 | -19.1 | 0.0 | 24.2
O=[N+]([O-])c1ccc(Cl)c([N+](=O)[O-])c1 | -2.1 | · | 0.6 | · | 0.6 | ·
[Cl][Pt+2][Cl].[NH-]C1CCCCC1[NH-] (centres undefined) | 0.1 | · | 2.2 | · | -1.3 | ·
